ChEMBL document CHEMBL4393694, “A multifunctional therapeutic approach: Synthesis, biological evaluation, crystal structure and molecular docking of diversified 1H-pyrazolo[3,4-b]pyridine derivatives against Alzheimer's disease” (Eur J Med Chem, 2019)
The source made the active and inactive calls. The rule behind the calls is not given here.

Columns and labels:
[1] = Metal chelating activity assessed as compound-Cu2+ complex formation at 30 uM after 30 mins by UV-visible spectrophotometric analysis
Summary of the method: (§1)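 UV absorption spectra (200–500 nm) were recorded over 30 min for compound (30 μM final) alone or with CuSO4 or FeSO4 (30 μM final). The medium was 20% (v/v) ethanol/buffer: 150 mM NaCl, 20 mM HEPES, pH 7.4.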

[2] = Inhibition of Cu2+ induced amyloid beta (1 to 42) aggregation at 25 uM incubated for 24 hrs by Thioflavin T based fluorometric assay relative to control
Summary of the method: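 Aβ1-42 was pretreated with HFIP, dried to a film, and held as a 5 mM DMSO stock. It was diluted in HEPES pH 6.6 with 150 μM NaCl, then incubated at 100 μM final with or without Cu2+ (100 μM final) for 48 h at 37 °C. Compounds were added at 25 μM final for 24 h at 37 °C. Samples (20 μL) were diluted to 200 μL glycine–NaOH (50 mM, pH 8.0) containing 5 μM ThT before reading fluorescence.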

[3] = Antioxidant activity assessed as AAPH-induced radical scavenging activity by measuring trolox equivalents for oxygen radical absorbance capacity measured up to 80 mins by ORAC-FL assay; type: functional
Summary of the method: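 Fluorescein (70 nM final) with test compound at eight concentrations (1–8 μM) in 75 mM phosphate buffer pH 7.4, preincubated 15 min at 37 °C. AAPH (12 mM final) then added and fluorescence read (ex 485/em 520 nm) for 80 min. Net AUC over blank regressed against concentration and converted to Trolox equivalents by standard curve (Trolox = 1). At least three runs.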

[4] = molecular target: T1, Amyloid-beta precursor protein (Homo sapiens, UniProt P05067); assay: Inhibition of self-mediated amyloid beta (1 to 42) (unknown origin) aggregation at 15 uM incubated for 48 hrs by thioflavin-T fluorescence assay relative to control
Summary of the method: (§2)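 HFIP-pretreated Aβ1-42 from a DMSO stock was diluted in phosphate buffer (50 mM, pH 7.4). Peptide was incubated with or without inhibitor at 10, 15, 20 or 25 μM for 48 h at 37 °C. Samples were diluted to 200 μL with glycine–NaOH (50 mM, pH 8.0) and fibrils read by ThT fluorescence. Blanks lacking Aβ were run. IC50 was derived from the four concentrations.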

[5] = molecular target: Acetylcholinesterase (Electrophorus electricus, UniProt O42275); assay: Inhibition of electric eel AChE using acetylthiocholine iodide as substrate preincubated for 5 mins followed by substrate addition measured after 5 mins by Ellman's method
[6] = molecular target: T1, Amyloid-beta precursor protein; assay: Inhibition of self-mediated amyloid beta (1 to 42) (unknown origin) fibril formation assessed as appearance of sparse fibrils at 25 uM after 48 hrs by transmission electron microscopic analysis
[7] = molecular target: T1, Amyloid-beta precursor protein; assay: Inhibition of self-mediated amyloid beta (1 to 42) (unknown origin) aggregation at 20 uM incubated for 48 hrs by thioflavin-T fluorescence assay relative to control; summary of the method: as §2
[8] = molecular target: Cholinesterase (Equus caballus, UniProt P81908); assay: Inhibition of equine serum BuChE using butyrylthiocholine iodide as substrate pretreated for 5 mins followed by substrate addition measured after 5 mins by Ellman's method
Summary of the method: (§3)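 Ellman assay in phosphate buffer pH 8.0. AChE (0.22 U/mL) or BuChE (0.06 U/mL) preincubated 5 min with inhibitor (0.01–100 μM final). DTNB then added, and the reaction started with ATC or BTC (0.075 M solution). IC50 reported as mean ± SD. Selectivity is IC50(BuChE)/IC50(AChE).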

[9] = Metal chelating activity assessed as compound-Fe2+ complex formation at 30 uM after 30 mins by UV-visible spectrophotometric analysis; summary of the method: as §1
[10] = molecular target: T1, Amyloid-beta precursor protein; assay: Inhibition of self-mediated amyloid beta (1 to 42) (unknown origin) aggregation at 10 uM incubated for 48 hrs by thioflavin-T fluorescence assay relative to control; summary of the method: as §2
[11] = Inhibition of Cu2+ induced amyloid beta (1 to 42) aggregation assessed as fluorescence intensity at 25 uM incubated for 24 hrs by Thioflavin T based fluorometric assay (reference value: 606.64 +/- 36.11 a.u.)
[12] = molecular target: T1, Amyloid-beta precursor protein; assay: Inhibition of self-mediated amyloid beta (1 to 42) (unknown origin) aggregation incubated for 48 hrs by thioflavin-T fluorescence assay; summary of the method: as §2
[13] = molecular target: T1, Amyloid-beta precursor protein; assay: Inhibition of self-mediated amyloid beta (1 to 42) (unknown origin) aggregation at 25 uM incubated for 48 hrs by thioflavin-T fluorescence assay relative to control
Summary of the method: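 HFIP-pretreated Aβ1-42 taken up in DMSO (5 mM stock), diluted in 50 mM phosphate pH 7.4 (100 μM final). Incubated 48 h at 37 °C with or without compound at 25 μM. Samples diluted to 200 μl with 50 mM glycine-NaOH pH 8.0 and read by ThT fluorescence. Percent inhibition reported as mean ± SD.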

[14] = molecular target: T1, Amyloid-beta precursor protein; assay: Disaggregation of self-induced amyloid beta (1 to 42) (unknown origin) preformed fibrils measured after 24 hrs by ThT fluorescence assay relative to control
Summary of the method: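 HFIP-pretreated Aβ1-42 taken up in DMSO (5 mM stock), diluted in 50 mM phosphate pH 7.4 (100 μM final). Peptide incubated 48 h at 37 °C, then compound or buffer added and incubated a further 24 h at 37 °C. Samples diluted to 200 μl with 50 mM glycine-NaOH pH 8.0 and read by ThT fluorescence. Peptide-free blanks run in parallel.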

[15] = Selectivity index, ratio of IC50 for equine serum BChE to IC50 for electric eel AChE
Summary of the method: as §3, with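 “solution). Absorbance read at 412 nm, 25 °C, 5 min after substrate.” for “solution).”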

[16] = molecular target: Acetylcholinesterase (Electrophorus electricus) (UniProt O42275); assay: Mixed-type inhibition of electric eel AChE assessed as decreased Vmax with higher Km using varying levels of acetylthiocholine iodide as substrate pretreated for 5 mins followed by substrate addition by Lineweaver-Burk plot analysis
Summary of the method: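 AChE kinetics by Ellman's method, with substrate varied at comparatively low concentrations. Inhibitor tested at 10, 20 and 40 nM. Inhibition type assigned from Lineweaver–Burk plots of 1/velocity versus 1/substrate.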

Chain of Acetylcholinesterase (O42275 whole entry): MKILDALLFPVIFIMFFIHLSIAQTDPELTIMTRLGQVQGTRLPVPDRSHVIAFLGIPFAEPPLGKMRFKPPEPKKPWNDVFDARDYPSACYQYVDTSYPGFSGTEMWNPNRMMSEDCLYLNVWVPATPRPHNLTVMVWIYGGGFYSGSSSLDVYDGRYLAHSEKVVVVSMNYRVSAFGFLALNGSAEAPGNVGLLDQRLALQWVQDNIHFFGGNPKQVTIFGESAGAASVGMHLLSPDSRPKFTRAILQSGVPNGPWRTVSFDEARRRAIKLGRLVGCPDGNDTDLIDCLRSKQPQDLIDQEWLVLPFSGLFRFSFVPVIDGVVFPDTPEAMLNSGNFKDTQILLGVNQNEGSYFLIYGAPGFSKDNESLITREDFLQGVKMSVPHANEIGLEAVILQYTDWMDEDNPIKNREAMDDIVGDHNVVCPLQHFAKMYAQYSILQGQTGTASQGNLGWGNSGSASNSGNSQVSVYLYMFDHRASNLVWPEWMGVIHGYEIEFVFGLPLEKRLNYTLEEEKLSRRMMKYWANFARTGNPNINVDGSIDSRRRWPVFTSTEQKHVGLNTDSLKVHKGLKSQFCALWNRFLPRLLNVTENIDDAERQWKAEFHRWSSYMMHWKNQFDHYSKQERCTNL
Chain of Cholinesterase (P81908 whole entry): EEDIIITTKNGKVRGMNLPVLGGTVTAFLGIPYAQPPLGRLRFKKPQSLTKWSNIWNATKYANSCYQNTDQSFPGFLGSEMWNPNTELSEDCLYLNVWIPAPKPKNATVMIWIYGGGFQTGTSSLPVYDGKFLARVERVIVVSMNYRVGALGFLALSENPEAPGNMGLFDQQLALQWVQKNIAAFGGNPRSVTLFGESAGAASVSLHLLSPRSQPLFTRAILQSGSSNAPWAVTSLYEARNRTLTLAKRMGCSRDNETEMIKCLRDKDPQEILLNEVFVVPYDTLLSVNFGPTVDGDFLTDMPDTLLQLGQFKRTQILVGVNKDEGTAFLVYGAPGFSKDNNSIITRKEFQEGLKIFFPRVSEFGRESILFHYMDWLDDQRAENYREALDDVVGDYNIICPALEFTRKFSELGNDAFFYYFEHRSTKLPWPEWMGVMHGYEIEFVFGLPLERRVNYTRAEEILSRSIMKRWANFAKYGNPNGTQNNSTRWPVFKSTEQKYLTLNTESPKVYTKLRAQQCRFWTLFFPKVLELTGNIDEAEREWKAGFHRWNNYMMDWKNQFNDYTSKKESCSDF
T1 sequence (P05067 whole entry): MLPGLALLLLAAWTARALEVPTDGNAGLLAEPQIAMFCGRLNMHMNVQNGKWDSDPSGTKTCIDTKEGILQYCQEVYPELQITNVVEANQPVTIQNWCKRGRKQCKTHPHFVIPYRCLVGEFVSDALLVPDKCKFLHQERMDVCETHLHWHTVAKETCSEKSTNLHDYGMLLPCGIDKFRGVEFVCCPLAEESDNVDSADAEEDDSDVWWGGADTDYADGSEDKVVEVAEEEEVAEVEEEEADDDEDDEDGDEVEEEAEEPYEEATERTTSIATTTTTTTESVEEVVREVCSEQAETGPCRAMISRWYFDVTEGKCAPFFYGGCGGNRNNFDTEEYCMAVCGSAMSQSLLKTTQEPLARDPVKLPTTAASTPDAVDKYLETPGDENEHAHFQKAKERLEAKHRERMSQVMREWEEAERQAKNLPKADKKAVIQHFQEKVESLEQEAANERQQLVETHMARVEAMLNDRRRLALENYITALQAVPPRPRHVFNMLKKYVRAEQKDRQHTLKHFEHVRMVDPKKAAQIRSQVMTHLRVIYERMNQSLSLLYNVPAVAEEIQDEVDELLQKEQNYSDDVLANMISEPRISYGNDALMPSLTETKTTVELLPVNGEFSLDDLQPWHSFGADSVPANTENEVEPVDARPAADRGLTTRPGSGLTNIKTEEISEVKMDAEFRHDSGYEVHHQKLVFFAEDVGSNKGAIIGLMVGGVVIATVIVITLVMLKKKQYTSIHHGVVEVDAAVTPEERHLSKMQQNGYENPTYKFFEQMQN
Chain of Acetylcholinesterase (Electrophorus electricus) (O42275 24-633 limits assumed): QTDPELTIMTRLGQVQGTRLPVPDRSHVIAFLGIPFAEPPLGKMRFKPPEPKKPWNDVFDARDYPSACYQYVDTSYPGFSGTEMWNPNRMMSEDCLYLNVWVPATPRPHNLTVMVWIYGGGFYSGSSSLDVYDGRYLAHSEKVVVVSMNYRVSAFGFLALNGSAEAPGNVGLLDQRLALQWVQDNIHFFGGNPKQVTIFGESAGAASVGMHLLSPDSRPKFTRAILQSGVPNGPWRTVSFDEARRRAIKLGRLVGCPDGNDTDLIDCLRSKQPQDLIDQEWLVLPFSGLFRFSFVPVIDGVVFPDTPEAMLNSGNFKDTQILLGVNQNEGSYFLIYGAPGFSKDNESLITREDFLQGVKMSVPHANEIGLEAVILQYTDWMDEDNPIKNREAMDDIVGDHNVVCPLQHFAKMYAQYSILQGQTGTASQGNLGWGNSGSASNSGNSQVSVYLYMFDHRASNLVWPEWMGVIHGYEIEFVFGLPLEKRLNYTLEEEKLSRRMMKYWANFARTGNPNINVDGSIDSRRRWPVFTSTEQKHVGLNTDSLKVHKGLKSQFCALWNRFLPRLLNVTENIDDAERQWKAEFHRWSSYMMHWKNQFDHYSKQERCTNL

SMILES | Activity [1] | inhibition [2] | Activity [3] | inhibition [4] | IC50 [5] | inhibition [6] | inhibition [7] | IC50 [8] | Activity [9] | inhibition [10] | Flu intensity [11] | IC50 [12] | inhibition [13] | Activity [14] | Ratio IC50 [15] | inhibition [16]
CCOC(=O)c1cnc2ccccc2c1N1CCN(CC(=O)Nc2n[nH]c3ncccc23)CC1 | Active | 57% | 0.274 µMequiv/µM | 43.8% | > 100 µM | Active | 84.1% | > 100 µM | Active | 28.6% | 261 a.u. | 15.7 µM | 81.7% | 61.6% |  | 
O=C(CN1CCCCC1)Nc1n[nH]c2ncccc12 |  |  | 0.65 µMequiv/µM |  | 0.0048 µM |  |  | > 100 µM |  |  |  |  | 50.6% |  | > 20800 | 
CN1CCN(CC(=O)Nc2n[nH]c3ncccc23)CC1 |  |  | 0.362 µMequiv/µM |  | 0.0049 µM |  |  | > 100 µM |  |  |  |  | 50.9% |  | > 20400 | 
O=C(CN1CCN(c2ccnc3cc(Cl)ccc23)CC1)Nc1n[nH]c2ncccc12 |  |  | 0.286 µMequiv/µM |  | 0.012 µM |  |  | > 100 µM |  |  |  |  | 23.6% |  | > 8330 | 
N#Cc1cccnc1N1CCN(CC(=O)Nc2n[nH]c3ncccc23)CC1 |  |  | 0.163 µMequiv/µM |  | > 100 µM |  |  | > 100 µM |  |  |  |  | 40% |  |  | 
O=C(CN1CCN(CC(=O)Nc2n[nH]c3ncccc23)CC1)Nc1n[nH]c2ncccc12 | Active | 58.8% | 0.283 µMequiv/µM | 39.9% | 0.045 µM | Active | 58% | > 100 µM | Active | 3.9% | 250 a.u. | 17.9 µM | 79.5% | 53.8% | > 2220 | Active
Cc1cc(N2CCN(CC(=O)Nc3n[nH]c4ncccc34)CC2)n2ncnc2n1 |  |  | 0.216 µMequiv/µM |  | 0.022 µM |  |  | > 100 µM |  |  |  |  | 43.4% |  | > 4550 | 
O=C(CN1CCOCC1)Nc1n[nH]c2ncccc12 |  |  | 0.192 µMequiv/µM |  | 0.113 µM |  |  | > 100 µM |  |  |  |  | 74.6% | 47.4% | > 885 | 
COc1cc(/C=C/C(=O)CC(=O)/C=C/c2ccc(O)c(OC)c2)ccc1O |  | 45.2% |  |  |  | Active |  |  |  |  | 333 a.u. |  |  |  |  | 
CCOC(=O)c1cnc2ccc(C)cc2c1N1CCN(CC(=O)Nc2n[nH]c3ncccc23)CC1 |  |  | 0.271 µMequiv/µM |  | > 100 µM |  |  | > 100 µM |  |  |  |  | 69.3% | 52.1% |  | 
